Among the data in ChEMBL document CHEMBL1149345, “Pyrrolo[1,2-b][1,2,5]benzothiadiazepines (PBTDs): A new class of agents with high apoptotic activity in chronic myelogenous leukemia K562 cells and in cells from patients at onset and who were imatinib-resistant” (2006) are Activity values, retold here.

Activity calls are given as the source filed them. No cut-off for these calls is given here.

Experiment [1] has as its system K562. In words: Apoptotic activity against human K562 cell line at 10 uM after 8 hrs. In kind it is functional. The method in brief:
(§1)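 K562 cells exposed at 10 µM for 8, 16, 24 and 48 h, run alongside imatinib reference and untreated control cells. Result is % apoptosis as mean ± SD of triplicate experiments. Morphology (chromatin condensation, micronuclei, vacuolization) checked by electron microscopy.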

Experiment [2] relates to K562. The experiment in a line: Apoptotic activity against human K562 cell line at 10 uM after 48 hrs. The experiment is classed as functional. In a few lines: as §1
The test system of experiment [3] is K562. The experiment in a line: Apoptotic activity against human K562 cell line at 10 uM after 16 hrs. In kind it is functional. In a few lines: as §1
The test system of experiment [4] is K562. In words: Apoptotic activity against human K562 cell line at 10 uM after 24 hrs. The experiment is classed as functional. In a few lines:
as §1

For experiment [5], the species on record is Homo sapiens. In words: Apoptotic activity against peripheral blood cells of imatinib-resistant CML affected human (38-70 yrs) at blast crisis phase at 10 uM after 48 hrs. The experiment is classed as functional. In a few lines: (§2)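 Peripheral blood cells taken from 2 CML patients in blast crisis that evolved under imatinib treatment. Cells cultured in vitro and exposed at 10 µM for 24 and 48 h. Apoptosis scored as % by DNA fragmentation assay.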

The test system of experiment [6] is K562. The experiment in a line: Decrease in procaspase 8 expression in human K562 cells by Western blot. In kind it is functional, cell-based. The method in brief: (§3)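 Lysates of treated K562 cells taken after 24 h. Procaspase-8 and procaspase-9 immunoreactive bands assessed by Western blot.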
In general terms: In western blotting, separated proteins are transferred to a membrane and probed.

For experiment [7], the system named is K562. The experiment in a line: BCR-ABL inactivation-independent inhibition of […]-induced apoptosis in human K562 cell at 10 uM by Western blot. In kind it is functional, cell-based.
The species entered for experiment [8] is Homo sapiens. In words: Apoptotic activity against peripheral blood cells of imatinib-resistant CML affected human (38-70 yrs) at blast crisis phase at 10 uM after 24 hrs. The experiment is classed as functional. In a few lines: as §2
The species named for experiment [9] is Homo sapiens. In words: Apoptotic activity against peripheral blood cells of CML affected human (27-83 yrs) at onset phase at 10 uM after 48 hrs. The experiment is classed as functional. The method in brief: (§4)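 Bone marrow or peripheral blood cells harvested from 12 consecutive CML patients at onset. Cells cultured in vitro and treated at 10 µM for 24 and 48 h. Read-out by DNA fragmentation assay as % apoptosis.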

The species entered for experiment [10] is Homo sapiens. In words: Apoptotic activity against peripheral blood cells of CML affected human (27-83 yrs) at onset phase at 10 uM after 24 hrs. The experiment is classed as functional. The method in brief: as §4
Experiment [11] concerns K562. The experiment in a line: Decrease in procaspase 9 expression in human K562 cells by Western blot. The experiment is classed as functional, cell-based. In a few lines:
as §3

Consider `CCOC(=O)[C@H]1c2cccn2S(=O)(=O)c2ccccc2N1C(=O)c1ccc(C)cc1`, for which the Activity is on record as 33.1% with K562 [1], 81.8% in the experiment with K562 [2], 57.8% with K562 [3] and 67.6% in the experiment with K562 [4].

As to `CCOC(=O)[C@H]1Nc2ccccc2S(=O)(=O)n2cccc21`, the Activity stood at 26.6% in the experiment with K562 [1], 86.2% in the experiment on K562 [2], 53.8% in the experiment on K562 [3] and 69% in the experiment on K562 [4].

As to `CCOC(=O)[C@@H]1c2cccn2S(=O)(=O)c2ccccc2N1C(=O)c1ccc(C)cc1`, the Activity with K562 [1] worked out at 38%; in the experiment with K562 [2] it was 86.2%; with K562 [3] it was 63%; in the experiment on K562 [4] it was 71.6%.

As for `CCOC(=O)[C@@H]1Nc2ccccc2S(=O)(=O)n2cccc21`, the Activity amounted to 20.5% with K562 [1], 80.3% in the experiment on K562 [2], 48.4% in the experiment with K562 [3] and 63.2% in the experiment on K562 [4].

For the compound `CCOC(=O)C1c2cccn2S(=O)(=O)c2ccccc2N1C(=O)c1ccccc1` (racemic), the Activity in the experiment on K562 [1] amounted to 45%; in the experiment on K562 [2] it was 89.6%; in the experiment on K562 [3], 66.6%; in the experiment on K562 [4], 80%.

With `CCOC(=O)C1c2cccn2S(=O)(=O)c2ccccc2N1C(=O)c1ccc(Cl)cc1` (racemic), the Activity came to 44.3% in the experiment on K562 [1], 91.7% with K562 [2], 67% with K562 [3] and 79.7% with K562 [4].

In the case of `O=S1(=O)c2ccccc2NC(CO)c2cccn21` (racemic), the Activity in the experiment on K562 [1] was 5.3%; with K562 [2], 23%; in the experiment with K562 [3], 19.3%; in the experiment on K562 [4], 19.6%.

With `CCOC(=O)CC1c2cccn2S(=O)(=O)c2ccccc2N1C(=O)c1ccc(C)cc1` (racemic), the Activity in the experiment with K562 [1] was determined as 45%; in the experiment on K562 [2], 87.6%; with K562 [3] it was 67.6%; with K562 [4], 74.3%.

In the case of `O=C(O)CC1Nc2ccccc2S(=O)(=O)n2cccc21` (racemic), the Activity in the experiment with K562 [1] was 4.5%; with K562 [2], 6.1%; in the experiment with K562 [3] it was 5.5%; with K562 [4], 6.4%.

Consider `CCOC(=O)CC1c2cccn2S(=O)(=O)c2ccccc2N1C(=O)c1ccc(F)cc1` (racemic), for which the Activity with K562 [1] was found to be 44.6%; in the experiment on K562 [2], 90.7%; in the experiment with K562 [3], 66.3%; in the experiment on K562 [4], 79%.

For the compound `CCOC(=O)CC1c2cccn2S(=O)(=O)c2ccccc2N1C(=O)c1cccc2ccccc12` (racemic), the Activity with K562 [1] was found to be 47%; in the experiment on K562 [2] it was 92.6%; with K562 [3], 69%; with K562 [4] it was 80%.

For `CCOC(=O)CC1c2cccn2S(=O)(=O)c2ccccc2N1C(=O)c1ccc(Cl)cc1` (racemic), the Activity in the experiment with K562 [1] was 43%; in the experiment with K562 [2] it was 90%; with K562 [3] it was 65.5%; in the experiment on K562 [4] it was 78%.

`CCOC(=O)CC1c2cccn2S(=O)(=O)c2ccccc2N1C(=O)c1ccccc1` (racemic): the Activity with K562 [1] is listed as 45.3%; in the experiment with K562 [2] it was 92.3%; in the experiment on K562 [3], 68%; in the experiment on K562 [4], 79.5%.

With `O=C(O)C1Nc2ccccc2S(=O)(=O)n2cccc21` (racemic), the Activity was found to be 4.8% in the experiment with K562 [1], 6.2% with K562 [2], 5.7% in the experiment with K562 [3] and 6.8% with K562 [4].

As for `CCOC(=O)CC1Nc2ccccc2S(=O)(=O)n2cccc21` (racemic), the Activity worked out at 29.3% with K562 [1], 88.3% in the experiment with K562 [2], 53% in the experiment on K562 [3] and 72% in the experiment with K562 [4].

Take `CCOC(=O)C1c2cccn2S(=O)(=O)c2ccccc2N1C(=O)c1ccc(C)cc1` (racemic): the Activity with K562 [1] came to 45.6%; in the experiment listed under Homo sapiens [5], 78%; in the experiment on K562 [2] it was 91.7%; in the experiment on K562 [3], 67.6%; with K562 [4] it was 79.6%; in the experiment filed under Homo sapiens [8], 55%. Further, the Activity in the experiment listed under Homo sapiens [9] turned out to be 78%; in the experiment filed under Homo sapiens [10] it was 55%. Besides, the result with K562 [6] was inactive. Besides, the result with K562 [7] was Active.

Regarding `CCOC(=O)C1c2cccn2S(=O)(=O)c2ccccc2N1C(=O)c1ccc(F)cc1` (racemic), the Activity is reported as 45.3% with K562 [1], 92% in the experiment on K562 [2], 67.6% with K562 [3] and 81% in the experiment with K562 [4].

For `CCOC(=O)C1c2cccn2S(=O)(=O)c2ccccc2N1C(=O)c1cccc2ccccc12` (racemic), the Activity in the experiment on K562 [1] was found to be 43.7%; in the experiment on K562 [2] it was 87.6%; in the experiment with K562 [3], 66%; in the experiment on K562 [4], 77%.

On to `CCOC(=O)C1Nc2ccccc2S(=O)(=O)n2cccc21` (racemic), for which the Activity with K562 [1] came out at 34%; in the experiment filed under Homo sapiens [5], 60%; in the experiment on K562 [2] it was 89.7%; in the experiment with K562 [3], 61.3%; in the experiment on K562 [4], 76.3%; in the experiment filed under Homo sapiens [8] it was 40%. In addition, the Activity in the experiment listed under Homo sapiens [9] is given as 70%; in the experiment filed under Homo sapiens [10], 50%. Also, the result in the experiment on K562 [6] and in the experiment on K562 [7] was Active. In the experiment on K562 [11], the result was inactive.

In the case of `Cc1ccc(NC(=O)c2ccc(CN3CCN(C)CC3)cc2)cc1Nc1nccc(-c2cccnc2)n1` [IMATINIB], the Activity is listed as 66.7% with K562 [1], 71.2% with K562 [2], 70% with K562 [3] and 71% in the experiment on K562 [4].
